A word on the IC50: it is the concentration at which inhibition is half-maximal.

Assay [1] concerns Pyricularia grisea. The assay can be described thus: Antifungal activity against Magnaporthe grisea in fourth-leaf stage of rice plant assessed as preventive efficacy at 100 ug/ml after 11 days relative to control. Format: functional.
A further assay deals with Cytospora mali. The assay can be described thus: Antifungal activity against Valsa mali assessed as inhibition of mycelial growth. Format: functional, organism-based. The method in brief:
(§1)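 Mycelial growth on potato dextrose agar in 9 cm dishes containing serial concentrations of sample, dissolved in aqueous 1% DMSO/4% Tween-80. Mycelium inoculated at plate centre and incubated in the dark at 28 °C until control growth reached the dish edge. Inhibition (%) = (1 − Da/Db) × 100 from growth-zone diameters. IC50 by probit analysis. Cycloheximide as positive control. Run in triplicate.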

For assay [2], the system named is Pyricularia grisea. Description: Antifungal activity against Magnaporthe grisea assessed as inhibition of mycelial growth. Format: functional, organism-based. Summed up: (§2)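 Poisoned-food assay. Serial concentrations in aqueous 1% DMSO/4% Tween-80 were mixed into molten potato dextrose agar. Mycelium was inoculated at the plate centre and incubated in the dark at 28 °C until control growth reached the dish edge. Inhibition % = (1 − Da/Db) × 100 from colony diameters. IC50 by probit analysis; run in triplicate.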

Assay [3] has as its system Pyricularia grisea. Description: Antifungal activity against Magnaporthe grisea assessed as inhibition of spore germination after 12 hr by light microscopic analysis. Format: functional, organism-based. The method in brief:
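M. oryzae spores were taken from 7-day oatmeal–tomato agar cultures. 50 μL of compound in 1% DMSO/4% Tween-80 was mixed with 50 μL spore suspension (2.5 × 10^5 spores). 40 μL drops went on slides, in triplicate. Slides were kept in a moist chamber at 28 °C for 12 h. About 100 spores per replicate were scored; IC50 by probit analysis.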

Assay [4] concerns Pyricularia grisea. The assay can be described thus: Antifungal activity against Magnaporthe grisea in fourth-leaf stage of rice plant assessed as curative efficacy at 100 ug/ml after 11 days relative to control. Format: functional.
The next assay relates to Dothiorella gregaria. Description: Antifungal activity against Dothiorella gregaria assessed as inhibition of mycelial growth. Format: functional, organism-based. Summed up: as §1
Another assay has as its system Fusarium graminearum. Description: Antifungal activity against Fusarium graminearum assessed as inhibition of mycelial growth. Format: functional, organism-based. The method in brief:
as §2

A further assay concerns Rhizoctonia solani. Description: Antifungal activity against Rhizoctonia solani assessed as inhibition of mycelial growth. Format: functional, organism-based. The method in brief:
as §1

For assay [5], the system named is Fusarium oxysporum f. sp. cucumerinum. The assay can be described thus: Antifungal activity against Fusarium oxysporum f. sp. cucumerinum assessed as inhibition of mycelial growth. The assay is classed as functional, organism-based. Summed up: as §1

In brackets after ≈: the same amount, converted by molar mass.

On to `COC(=O)Nc1nc2ccccc2[nH]1` [CARBENDAZIM], for which, in the assay on Pyricularia grisea [1], the Activity amounted to 58.7%.
Take `Cc1cc(O)cc2cc3c(c(O)c12)C(=O)c1c(O)cc(O)cc1C3=O` [TETRACENOMYCIN D]: the half-maximal inhibitory concentration (IC50) in the assay with Cytospora mali and with Pyricularia grisea [2] was more than 25 µg/mL throughout.
For `Cc1cc(O)c2c3c4c(cc(O)c13)C(C)(C)C(=O)c1c(O)cc(O)c(c1-4)C2=O` [HELIOMYCIN], the IC50 is 1.1 µg/mL (≈ 2.92 µM) in the assay with Cytospora mali; 5.55 µg/mL (≈ 14.7 µM) with Pyricularia grisea [3]; more than 100 µg/mL in the assay on Dothiorella gregaria; more than 100 µg/mL in the assay on Fusarium graminearum; 3.8 µg/mL (≈ 10.1 µM) in the assay with Pyricularia grisea [2]; more than 100 µg/mL in the assay with Rhizoctonia solani. The half-maximal inhibitory concentration (IC50) in assay [5] is more than 100 µg/mL. For the same molecule, the results for the Activity in the assay with Pyricularia grisea [4] and with Pyricularia grisea [1] were less than 25% and 66.8%, respectively.
As to `C[C@@H]1C[C@@H]([C@H](O)CC2CC(=O)NC(=O)C2)C(=O)[C@@H](C)C1` [CYCLOHEXIMIDE], the IC50 came out at 0.3 µg/mL (≈ 1.07 µM) with Cytospora mali; 0.9 µg/mL (≈ 3.2 µM) in the assay on Dothiorella gregaria; 3.3 µg/mL (≈ 11.7 µM) in the assay with Fusarium graminearum; 2.3 µg/mL (≈ 8.17 µM) in the assay on Pyricularia grisea [2]; 0.3 µg/mL (≈ 1.07 µM) in the assay on Rhizoctonia solani; 4.9 µg/mL (≈ 17.4 µM) in [5].

Values taken from ChEMBL document CHEMBL3044840, “Antifungal activities of metabolites produced by a termite-associated Streptomyces canus BYB02” (J Agric Food Chem, 2013).
